Values joined by “and” are separate entries in the source; they are usually repeats but may differ in a detail not shown here. Equal entries are not always repeated. Values belong to the molecule of their own block, whether it stands above or below them.
Experiments:
[1] = system: CD22 (Siglec-2) on B cells; details: ligand targeting chemotherapeutic loaded liposomes; cited from earlier work
Sn [2] = details: liposomes decorated with the ligand; cited from earlier work
murine Sn = murine Sn (Mus musculus, UniProt Q62230); details: inhibition of mSn-Fc chimera binding to natural-ligand beads; triplicate, ± SD
murine Sn, sequence (Q62230 20-136 limits assumed): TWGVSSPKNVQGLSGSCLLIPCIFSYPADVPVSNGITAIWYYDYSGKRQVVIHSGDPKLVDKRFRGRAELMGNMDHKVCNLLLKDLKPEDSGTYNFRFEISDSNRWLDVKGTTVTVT
Outline: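 Magnetic beads coated with Neu5Acα2-3Galβ1-4GlcNAc were bound by murine sialoadhesin-Fc chimera in the presence of serial dilutions of competitor (9-N-acyl sialoside analogs). Displacement of bead-bound chimera was read by flow cytometry, and IC50 was taken as the concentration needed to displace the bound chimera. Titrations were run in triplicate, with SD from three independent measurements.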

Sn expressing cells = details: liposomes decorated with the ligand; cited from earlier work
Sn [3] = details: natural ligand in a comparable assay; cited from earlier work

Molecule: 9-N-biphenylcarbamoyl-Neu5Acα2-6Galβ1-4GlcNAc [6′-^BPCNeu5Ac]
survival in murine model of human B cell lymphoma [1]: prolong life

IC50 (murine Sn): 4.8 µM and 4.82 µM
Molecule: CC(=O)NC1C(O)OC(CO)C(OC2OC(CO)C(O)C(OC3(C(=O)O)CC(O)C(NC(C)=O)C(C(O)C(O)CNC(=O)c4ccc(-c5ccccc5)cc4)O3)C2O)C1O (stereo not drawn) [Compound 1, 9-N-biphenylcarbamoyl-Neu5Acα2-3Galβ1-4GlcNAc]
selectivity for in vivo targeting (Sn [2]): not sufficiently selective
targeting of Sn expressing cells in vitro (Sn expressing cells): capable of targeting Sn expressing cells in vitro

IC50 (murine Sn): 0.38 ± 0.04 µM
Molecule: CC(=O)NC1C(O)OC(CO)C(OC2OC(CO)C(O)C(OC3(C(=O)O)CC(O)C(NC(C)=O)C(C(O)C(O)CNC(=O)c4cc5c(s4)-c4ccccc4OC5)O3)C2O)C1O (stereo not drawn) [Compound 2, 9-N-(4H-thieno[3,2-c]chromene-2-carbamoyl)-Neu5Acα 2-3Galβ1-4GlcNAc]

Molecule: Neu5Acα2-3Galβ1-4GlcNAc
IC50 (Sn [3]): 1300 µM

Reference: paper PMC3462166 (Journal of the American Chemical Society, 2012)
